Test results from ChEMBL document CHEMBL2040834, “Synthesis, crystal structures and electronic properties of isomers of chloro-pyridinylvinyl-1H-indoles” (Eur J Med Chem, 2012).
In brackets after ≈: the same amount, converted by molar mass.

What was measured:
[1] = molecular target: T1, Tryptophan 2,3-dioxygenase (Homo sapiens, UniProt P48775); test: Inhibition of human purified TDO assessed as formation of kynurenine from N-formylkynurenine preincubated for 10 mins measured after 5 to 20 mins by discontinuous colorimetric method
T1 sequence (P48775 whole entry): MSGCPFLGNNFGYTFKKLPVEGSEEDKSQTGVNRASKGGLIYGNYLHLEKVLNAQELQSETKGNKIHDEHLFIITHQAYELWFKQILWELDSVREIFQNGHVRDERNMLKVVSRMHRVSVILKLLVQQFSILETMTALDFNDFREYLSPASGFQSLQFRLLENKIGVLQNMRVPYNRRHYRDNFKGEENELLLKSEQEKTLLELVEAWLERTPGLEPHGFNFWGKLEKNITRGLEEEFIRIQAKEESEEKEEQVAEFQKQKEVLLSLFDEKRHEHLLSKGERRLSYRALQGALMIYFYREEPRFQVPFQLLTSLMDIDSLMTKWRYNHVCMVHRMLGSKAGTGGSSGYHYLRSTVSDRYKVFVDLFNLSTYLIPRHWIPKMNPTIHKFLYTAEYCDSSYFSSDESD

[2] = Solubility of the compound in 0.1 M of boric acid at pH 9 by HTS-PCF filter plate analysis; format: physicochemical; conditions: buffer
Outline: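 Solubility measured by filter-plate filtration at 2.5% final DMSO. Buffers: pH 1.0 (0.1 M HCl, 20 mM NaCl), pH 7.4 (50 mM phosphate, 30 mM NaCl), pH 9.0 (0.1 M boric acid, 20 mM NaCl). Filtrate quantified by C18 LC/MS with UV detection at 254 nm, using a 5–95% acetonitrile gradient in 0.1% acetic acid.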

[3] = molecular target: T1, Tryptophan 2,3-dioxygenase; test: Competitive inhibition of human purified TDO by Henri-Michaelis-Menten equation analysis
Outline: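 Recombinant human TDO expressed in E. coli, purified. Kynurenine formation read at 480 nm with Ehrlich's reagent after TCA stop and 65 °C hydrolysis. L-Trp and inhibitor concentrations both varied. Initial rates fitted to Henri–Michaelis–Menten equation for competitive Ki; Km obtained from the same data.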

[4] = molecular target: T1, Tryptophan 2,3-dioxygenase; test: Inhibition of human purified TDO assessed as initial rate of L-Trp oxidation at 100 uM of substrate concentration

SMILES: Clc1ccc2[nH]cc(/C=C/c3cccnc3)c2c1
- IC50 [1]: 10 µM
- solubility [2]: 76 mg/mL (≈ 298 mM)

SMILES: Clc1ccc2c(/C=C/c3cccnc3)c[nH]c2c1
- IC50 [1]: 5 µM
- solubility [2]: 32.1 mg/mL (≈ 126 mM)

SMILES: Clc1cccc2c(/C=C/c3cccnc3)c[nH]c12
- IC50 [1]: > 50 µM
- Ki [3]: 21 µM
- solubility [2]: 6 mg/mL (≈ 23.6 mM)
- IC50 [4]: 32 µM
